The nature of series [1]: Cytotoxicity against HEK293 cells assessed as cell viability after 66 hrs by MTT assay. It counts as cell-based. To be noted: human, read-out: LD50. In general terms: Tetrazolium dyes change colour on reduction, which living cells bring about.
Another series is filed under the species Homo sapiens. Description: Selectivity ratio of IC50 for 17beta-HSD1 in human placental cytosolic fraction to IC50 for 17beta-HSD2 in human placental microsomal fraction.
The target in series [2] is T1, 17-beta-hydroxysteroid dehydrogenase type 1 (Homo sapiens, UniProt P14061).
T1 sequence (P14061 whole entry): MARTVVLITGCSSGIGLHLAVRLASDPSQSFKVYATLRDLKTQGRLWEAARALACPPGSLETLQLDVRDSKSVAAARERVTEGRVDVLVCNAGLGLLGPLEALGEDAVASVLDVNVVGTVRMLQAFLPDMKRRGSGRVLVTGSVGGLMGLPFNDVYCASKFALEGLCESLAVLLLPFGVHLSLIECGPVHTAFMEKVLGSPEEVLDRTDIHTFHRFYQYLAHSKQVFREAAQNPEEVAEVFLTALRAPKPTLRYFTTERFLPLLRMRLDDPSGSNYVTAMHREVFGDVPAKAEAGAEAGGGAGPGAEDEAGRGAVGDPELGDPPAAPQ
Description: Inhibition of 17beta-HSD1 in human placental cytosolic fraction using E1/NADH as substrate/cofactor after 10 mins by HPLC analysis. In a few lines:
(§1)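 Enzyme source is human placenta, cytosolic fraction. Substrate is estrone (E1) at 500 nM, with NADH as cofactor. Values are the mean of at least two determinations, with standard deviation below 20%.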

The target in series [3] is T2, 17-beta-hydroxysteroid dehydrogenase type 2 (Homo sapiens, UniProt P37059).
T2 sequence (P37059 whole entry): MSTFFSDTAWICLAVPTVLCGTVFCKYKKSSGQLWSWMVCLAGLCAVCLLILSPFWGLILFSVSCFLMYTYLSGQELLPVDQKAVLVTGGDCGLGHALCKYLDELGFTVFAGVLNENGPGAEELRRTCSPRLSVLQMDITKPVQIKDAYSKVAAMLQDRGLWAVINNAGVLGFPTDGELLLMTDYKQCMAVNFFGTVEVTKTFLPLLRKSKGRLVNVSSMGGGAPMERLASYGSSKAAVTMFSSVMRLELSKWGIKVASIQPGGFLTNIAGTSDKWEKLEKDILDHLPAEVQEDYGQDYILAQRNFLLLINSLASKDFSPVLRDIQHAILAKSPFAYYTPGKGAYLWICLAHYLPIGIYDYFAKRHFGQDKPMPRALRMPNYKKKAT
Kind of series: Inhibition of 17beta-HSD2 in human placental microsomal fraction using E2/NAD+ as substrate/cofactor after 20 mins by HPLC analysis. More on the design: species or system Placenta. The gist of the method:
(§2)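 Enzyme source is human placenta, microsomal fraction. Substrate is estradiol (E2) at 500 nM, with NAD+ as cofactor. Values are the mean of at least two determinations, with standard deviation below 20%.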

Series [4] concerns the target T3, 17-beta-hydroxysteroid dehydrogenase type 2 (Homo sapiens) (UniProt P37059).
T3 sequence (whole entry): T2 sequence (P37059 whole entry)
Description: Inhibition of 17beta-HSD2 in human placental microsomal fraction using E2/NAD+ as substrate/cofactor at 1 uM after 20 mins by HPLC analysis. As to conditions: Placenta. The gist of the method: as §2

In series [5] the target is T4, 17-beta-hydroxysteroid dehydrogenase type 1 (Homo sapiens) (UniProt P14061).
T4 sequence (whole entry): T1 sequence (P14061 whole entry)
Description: Inhibition of 17beta-HSD1 in human placental cytosolic fraction using E1/NADH as substrate/cofactor at 1 uM after 10 mins by HPLC analysis. In a few lines:
as §1

Series [6] in a line: Half life in human liver S9 fraction at 1 uM after 5 to 60 mins by LC-MS/MS analysis. Format: ADME, subcellular.
Series [7] in a line: Cytotoxicity against HEK293 cells assessed as cell viability at 6.25 uM after 66 hrs by MTT assay. Format: cell-based. To be noted: human, read-out: Activity.

Experimental findings from ChEMBL document CHEMBL3739412, “Addressing cytotoxicity of 1,4-biphenyl amide derivatives: Discovery of new potent and selective 17β-hydroxysteroid dehydrogenase type 2 inhibitors” (Bioorg Med Chem Lett, 2016) are described below.

Active and inactive are the calls of the source. The calls are words filed in the database; no cut-off is given here.

For `Cc1ccc(Oc2ccc(C(=O)N(C)c3cccc(C)c3)cc2)cc1`, in series [1], the CC50 at 66 h was 25 µM. In the series listed under Homo sapiens, the Ratio IC50 was 168. For the same compound, the IC50 in series [2] (read-out: IC50) is 26.3 µM; in series [3], 0.16 µM.
Turning to `COc1cccc(C(=O)N2CCN(c3cccc(C)c3)CC2)c1`, the inhibition result in series [4] and in series [5] was “inactive” in each case.
As for `COc1cccc(C(=O)N2CCN(c3cccc(OC)c3)CC2)c1`, the inhibition result in series [4] and in series [5] was “inactive” each time.
On to `COc1cccc(S(=O)(=O)N2CCN(c3ccc(F)c(OC)c3)CC2)c1`, for which the inhibition in series [4] is 15%. The inhibition result in series [5] is “inactive”.
The matching figures for `Cc1cccc(N2CCN(S(=O)(=O)c3cccc(O)c3)CC2)c1`: 27% and “inactive”.
In series [4], `Cc1cccc(N2CCN(C(=O)c3cccc(O)c3)CC2)c1` returned an inhibition of 16%. In series [5], the inhibition result was “inactive”.
On to `COc1cccc(N(C)C(=O)C2CCC(c3ccc(Cl)cc3)CC2)c1` (stereo unspecified), for which, in series [1], the CC50 at 66 h is more than 12.5 µM. Also, the Ratio IC50 in the series filed under Homo sapiens stood at 209. For the same compound, the IC50 in series [2] (read-out: IC50) stood at 60.1 µM; in series [3], 0.29 µM.
Take `Cc1cccc(N(C)C(=O)c2ccc(Oc3ccccc3C)cc2)c1`: the inhibition in series [4] is 55%. In addition, the IC50 entry in series [2] was “Not Active”. The inhibition entry in series [5] was “inactive”.
Regarding `COc1cccc(N2CCN(S(=O)(=O)c3cccc(OC)c3)CC2)c1`, the inhibition entry in series [4] and in series [5] was “inactive” throughout.
Consider `COc1cccc(C(=O)N2CCN(c3ccc(C)cc3)CC2)c1`, for which the inhibition in series [4] worked out at 16%. For the same compound, the inhibition result in series [5] is “inactive”.
In turn, `CN(C(=O)c1ccc(Oc2ccc(O)cc2)cc1)c1cccc(O)c1` registered an inhibition in series [4] of 43%. In series [2], the IC50 entry is “Not Active”. Moreover, the inhibition entry in series [5] was “inactive”.
With `COc1ccc(Oc2ccc(C(=O)N(C)c3cccc(OC)c3)cc2)cc1`, in series [1], the CC50 at 66 h came out at 25 µM. Also, the Ratio IC50 in the series listed under Homo sapiens stood at 31. Moreover, the IC50 in series [2] (read-out: IC50) came to 9.6 µM; in series [3] it was 0.31 µM.
`COc1cccc(S(=O)(=O)N2CCN(c3cccc(C)c3)CC2)c1` yielded an inhibition in series [4] of 16%. Further, in series [5], the inhibition result is “inactive”.
The compound `O=S(=O)(c1cccc(O)c1)N1CCN(c2ccc(F)c(O)c2)CC1` had an inhibition in series [4] of 48%. Further, in series [5], the inhibition entry is “inactive”.
The matching figures for `Cc1ccc(N2CCN(C(=O)c3cccc(O)c3)CC2)cc1`: “inactive” and “inactive”.
`Cc1cccc(Oc2ccc(C(=O)N(C)c3cccc(C)c3)cc2)c1`: the CC50 at 66 h in series [1] is 25 µM. In addition, the Ratio IC50 in the series filed under Homo sapiens was found to be 54. The IC50 in series [2] (read-out: IC50) was determined as 16.1 µM; in series [3], 0.3 µM.
As to `Cc1cccc(N(C)C(=O)c2ccc(Oc3ccccc3)cc2)c1`, the inhibition in series [4] came out at 59%. Besides, in series [2], the IC50 entry is on record as “Not Active”. For the same compound, the inhibition result in series [5] is “inactive”.
In series [4], `O=S(=O)(c1cccc(O)c1)N1CCN(c2cccc(O)c2)CC1` came in with an inhibition of 25%. The inhibition entry in series [5] was “inactive”.
Take `COc1cccc(N(C)C(=O)c2ccc(Oc3ccc([N+](=O)[O-])cc3)cc2)c1`: the inhibition in series [4] amounted to 43%. The IC50 result in series [2] was “Not Active”. The inhibition entry in series [5] was “inactive”.
Turning to `COc1cccc(N(C)C(=O)c2ccc(Oc3ccc(Cl)cc3)cc2)c1`, the inhibition in series [4] turned out to be 51%; in series [5] it was 13%.
Turning to `COc1cccc(N(C)C(=O)c2ccc(-c3ccc(C)c(C)c3)cc2)c1`, the CC50 at 66 h in series [1] is less than 6.25 µM. Besides, in series [4], the inhibition was found to be 75%. Besides, the Ratio IC50 in the series filed under Homo sapiens came out at 44. In series [6], this compound registered a half-life at 1 µM of 1.78 h. Besides, the viability at 66 h, 6.25 µM in series [7] turned out to be 34%.
Consider `COc1cccc(C(=O)N2CCN(c3ccccc3)CC2)c1`, for which the inhibition in series [4] was determined as 14%. Moreover, the inhibition entry in series [5] was “inactive”.
For `O=C(c1cccc(O)c1)N1CCN(c2ccccc2)CC1`, in that order: 27% and “inactive”.

What is called IC50 is the concentration at which inhibition is half-maximal. Broadly, the inhibition is the share of the control response that was lost under treatment. Broadly, the half-life is the time in which the quantity being followed falls by half. The low end stands for rapid decline, the high end for slow decline.
